Our source for the folding enthalpy and Tm values is the array DNA melting data of Ke et al. (doi:10.1101/2024.01.08.574731).

The nature of data set [1]: folding enthalpy; higher = less favourable; fluorescence melt of hairpins on a sequencing array, two-state fit. The conditions noted are these: sodium 0.088 M. The gist of the method:
(§1)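 Bootstrapped two-state fits yielded melting temperature and folding enthalpy for library hairpins. Cy3 fluorescence, with annealed Cy3 and quencher oligos, was imaged on a sequenced MiSeq flow cell in 50 mM Na-HEPES pH 8.0, 25 mM NaCl in 2.5 °C steps up to 60 °C, and normalised to pre-quench Cy3 and to control constructs. Four replicates were combined by inverse variance, and fitted temperatures were raised by 9.35 °C to match UV melts.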

Data set [2] is described as follows: melting temperature; fluorescence melt of hairpins on a sequencing array, two-state fit, raised by 9.35 °C to match UV melts. The conditions noted are these: sodium 0.088 M. The gist of the method: as §1

On to GGAGCCGAAAGGCTGTCC ((((((....)))..))), for which, in data set [1], the folding enthalpy is -8.93 kcal/mol. The Tm in data set [2] worked out at 41 °C.
In the case of GGAGCCGAAAGGCTTCC ((((((....))).))), the folding enthalpy in data set [1] was -14.6 kcal/mol. In addition, the Tm in data set [2] turned out to be 60.3 °C.
The matching figures for GGAGCCGGAAACAGCTCC (((((.(....).))))): -27.7 kcal/mol and 51.3 °C.
For the sequence GGAGCCGGAAACGGCTTC (.(((((....))))).), the folding enthalpy in data set [1] is -15 kcal/mol. Also, the Tm in data set [2] was 60.8 °C.
As for GGAGCCGGAAACGGTTCC (((.(((....))).))), the folding enthalpy in data set [1] is -45.1 kcal/mol. Besides, the Tm in data set [2] is 58.5 °C.
As to GGAGCCTCGAAAGAGTCC (((..(((....)))))), in data set [1], the folding enthalpy is -9.23 kcal/mol. Moreover, the Tm in data set [2] was 25.9 °C.
As for GGAGCGCGAAAGCGTCC (((.(((....)))))), in data set [1], the folding enthalpy is -13.9 kcal/mol. Moreover, the Tm in data set [2] amounted to 52.1 °C.
The matching figures for GGAGCGGCGAAAGCCTCC (((..(((....)))))): -13.8 kcal/mol and 39.5 °C.
Consider GGAGCTGCGAAAGCATCC (((..(((....)))))), for which the folding enthalpy in data set [1] is -9.48 kcal/mol. Also, the Tm in data set [2] was 32.4 °C.
The matching figures for GGAGCTGGAAACAGCCCC ((.((((....)))).)): -24.2 kcal/mol and 54.3 °C.
With GGAGCTGGAAACAGTTCC (((.(((....))).))), the folding enthalpy in data set [1] was -37 kcal/mol. The Tm in data set [2] was 50 °C.
With GGAGGAGGAAACTTCTCC ((((.((....)).)))), the folding enthalpy in data set [1] was -35.9 kcal/mol. Also, the Tm in data set [2] is 45.2 °C.
On to GGAGGCGAAAGCCAATCC ((((((....)))..))), for which the folding enthalpy in data set [1] is -10.4 kcal/mol. Further, in data set [2], the Tm was 33.6 °C.
The corresponding values for GGAGGCGGAAACGCCTTC (.(((((....))))).) are -14.9 kcal/mol and 57.5 °C.
Consider GGAGGCGGAAACGTCTCC ((((.((....)).)))), for which the folding enthalpy in data set [1] was -49.2 kcal/mol. In addition, the Tm in data set [2] came out at 58.9 °C.
On to GGAGGGCGAAAGCCATCC (((.(((....))).))), for which the folding enthalpy in data set [1] is -33.8 kcal/mol. For the same sequence, in data set [2], the Tm turned out to be 66.3 °C.
Turning to GGAGGGTCGAAAGACTCC (((..(((....)))))), the folding enthalpy in data set [1] is -14.3 kcal/mol. The Tm in data set [2] amounted to 39.5 °C.
The matching figures for GGAGGTCGAAAGACGTCC (((.(((....))).))): -37.7 kcal/mol and 57.8 °C.
Consider GGAGGTGGAAACACCCCC ((.((((....)))).)), for which the folding enthalpy in data set [1] was -18.7 kcal/mol. Also, in data set [2], the Tm came out at 49.1 °C.
The corresponding values for GGAGGTGGAAACACCTCC (((((((....))))))) are -40.8 kcal/mol and 68.6 °C.
GGAGGTGGAAACGCCTCC (((((.(....).))))): the folding enthalpy in data set [1] is -50 kcal/mol. In addition, the Tm in data set [2] was found to be 57.2 °C.
With GGAGGTGGAAACGCCTTC (.(((.(....).))).), the folding enthalpy in data set [1] is -26.2 kcal/mol. In addition, the Tm in data set [2] came to 48.5 °C.
With GGAGTAGGAAACTGCTCC ((((.((....)).)))), in data set [1], the folding enthalpy was -28.5 kcal/mol. The Tm in data set [2] came out at 51.4 °C.
As to GGAGTCCGAAAGGAGTCC (((.(((....))).))), the folding enthalpy in data set [1] was -44.2 kcal/mol. Moreover, in data set [2], the Tm was 63.3 °C.
As to GGAGTCGGAAACGACTTC (.(((((....))))).), the folding enthalpy in data set [1] is -25.6 kcal/mol. Moreover, the Tm in data set [2] is 55.5 °C.
Regarding GGAGTCGGAAACGGCTTC (.((.((....)).)).), the folding enthalpy in data set [1] was -21.7 kcal/mol. Also, the Tm in data set [2] is 44.3 °C.
Consider GGAGTCGGAAACGGTTCC (((..((....))..))), for which, in data set [1], the folding enthalpy is -27.1 kcal/mol. Also, in data set [2], the Tm is 34.6 °C.
Regarding GGAGTGACGAAAGTCTCC (((..(((....)))))), in data set [1], the folding enthalpy was -18 kcal/mol. Moreover, in data set [2], the Tm is 38.8 °C.
In the case of GGAGTGGCGAAAGCCTCC (((..(((....)))))), the folding enthalpy in data set [1] is -15 kcal/mol. Also, in data set [2], the Tm was 44 °C.
The corresponding values for GGAGTGGGAAACCACCCC ((.((((....)))).)) are -21.5 kcal/mol and 47.1 °C.
For GGAGTGGGAAACCACTCC (((((((....))))))), the folding enthalpy in data set [1] was -38.6 kcal/mol. Moreover, the Tm in data set [2] was 68.2 °C.
In the case of GGAGTTGGAAACAGTTCC (((..((....))..))), the folding enthalpy in data set [1] was -13.4 kcal/mol. The Tm in data set [2] came out at 35 °C.
The matching figures for GGATAAACGAAAGTTTCC (((..(((....)))))): -17.1 kcal/mol and 27.7 °C.
Take GGATAACGAAAGTTCTCC (((.(((....))).))): the folding enthalpy in data set [1] was -32.7 kcal/mol. In addition, the Tm in data set [2] was 41.3 °C.
Take GGATACACGAAAGTGTCC (((..(((....)))))): the folding enthalpy in data set [1] is -12 kcal/mol. Further, the Tm in data set [2] amounted to 35.9 °C.
For GGATACCCGAAAGGGTCC (((..(((....)))))), in data set [1], the folding enthalpy was -10.4 kcal/mol. In addition, the Tm in data set [2] was found to be 31.9 °C.
The matching figures for GGATACCGAAAGGTCTCC (((.(((....))).))): -25.3 kcal/mol and 47.6 °C.
The corresponding values for GGATACGAAAGTAGATCC ((((((....)))..))) are -17.9 kcal/mol and 34.7 °C.
GGATACGAAAGTAGCTCC ((((((....)))..))): in data set [1], the folding enthalpy was -12.7 kcal/mol. Besides, the Tm in data set [2] came to 37.1 °C.
The corresponding values for GGATACGAAAGTATTCC ((((((....))).))) are -22.8 kcal/mol and 42.9 °C.
As to GGATAGCGAAAGCTGTCC (((.(((....))).))), the folding enthalpy in data set [1] is -42.1 kcal/mol. For the same sequence, the Tm in data set [2] came to 59.3 °C.
The matching figures for GGATAGGAAACTATCC ((((((....)))))): -30.5 kcal/mol and 51.4 °C.
Regarding GGATAGGCGAAAGCCTCC (((..(((....)))))), the folding enthalpy in data set [1] was -10.2 kcal/mol. Moreover, the Tm in data set [2] is 36.6 °C.
Turning to GGATAGGGAAACCTATCC (((((((....))))))), the folding enthalpy in data set [1] was -47.9 kcal/mol. Further, in data set [2], the Tm was 56.8 °C.
For the sequence GGATATACGAAAGTATCC (((..(((....)))))), the folding enthalpy in data set [1] is -16.9 kcal/mol. In addition, the Tm in data set [2] was 36 °C.
As for GGATATGCGAAAGCATCC (((..(((....)))))), the folding enthalpy in data set [1] was -12.2 kcal/mol. Moreover, in data set [2], the Tm turned out to be 36.5 °C.
Take GGATATGGAAACGTATCC (((((.(....).))))): the folding enthalpy in data set [1] was -35.5 kcal/mol. Also, the Tm in data set [2] was 43.4 °C.
With GGATCAGAAATGATCC ((((((....)))))), the folding enthalpy in data set [1] is -36 kcal/mol. For the same sequence, the Tm in data set [2] was 55.3 °C.
GGATCAGGAAACTGATTC (.(((((....))))).): the folding enthalpy in data set [1] was -31.1 kcal/mol. For the same sequence, the Tm in data set [2] came out at 44.4 °C.
On to GGATCCCGAAAGGGGTCC (((.(((....))).))), for which, in data set [1], the folding enthalpy is -39.3 kcal/mol. Besides, the Tm in data set [2] was determined as 65.8 °C.
The corresponding values for GGATCCGAAAGGACTCC ((((((....))).))) are -23.9 kcal/mol and 47.4 °C.
Regarding GGATCCGGAAACGGACCC ((.((((....)))).)), the folding enthalpy in data set [1] was -21.2 kcal/mol. In data set [2], the Tm came to 50.4 °C.
Turning to GGATCGCGAAAGCGTTCC (((.(((....))).))), the folding enthalpy in data set [1] was -27.7 kcal/mol. The Tm in data set [2] was 57.8 °C.
The corresponding values for GGATCGGGAAACCGGTCC (((.(((....))).))) are -50.4 kcal/mol and 56.1 °C.
Regarding GGATCTGAAAAGATCC ((((((....)))))), in data set [1], the folding enthalpy is -37 kcal/mol. Further, in data set [2], the Tm came out at 58.3 °C.
